Our source for the IC50, Activity and inhibition values is ChEMBL document CHEMBL2311437, “Synthesis, molecular docking and evaluation of thiazolyl-pyrazoline derivatives containing benzodioxole as potential anticancer agents” (Bioorg Med Chem, 2013).

A short description of experiment [1]: Antiproliferative activity against mouse B16/F10 cells after 48 hrs by MTT assay. It counts as functional, cell-based. To be noted: B16-F10, 48 h. The essentials:
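Cells seeded 7×10^3/well, grown 24 h, then exposed 48 h to compounds at final 0.1–100 µg/mL. MTT (5 mg/mL in PBS) added for 4 h, then 10% SDS in 0.01 N HCl, 18 h at 37 °C. Absorbance read at 570 nm. Survival given as % of untreated cells. IC50 taken from replicates of 6 wells over at least three independent experiments.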

Experiment [2] concerns MCF7. As to the kind of experiment: Antiproliferative activity against human MCF7 cells after 48 hrs by MTT assay. It is filed as functional, cell-based. To be noted: MCF7, 48 h. For orientation: Tetrazolium assays rely on reduction of a dye to a coloured formazan, in cell work by metabolically active cells.
Experiment [3] addresses Receptor tyrosine-protein kinase erbB-2 (Homo sapiens, UniProt P04626). Nature of the experiment: Inhibition of human HER2 cytoplasmic domain (amino acids 676 to 1245) expressed in Sf9 cells by DELFIA time resolved fluorometry. The essentials: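 His6-tagged HER-2 was expressed in Sf-9 cells (3-day infection) and Ni-NTA purified at 4 °C. Assay measures autophosphorylation. Compound in 25 mM HEPES pH 7.4 (DMSO <0.1%) preincubated 10 min at RT with 12.5 ng enzyme. Then buffer (MnCl2, Na3VO4, DTT) and 0.1 mM ATP-50 mM MgCl2 (stock mix) added for 1 h. Readout: europium anti-phosphotyrosine, 1 h, ex 340/em 615 nm. IC50 from eight-concentration inhibition curves.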

The test system of another experiment is B16-F10. Nature of the experiment: Induction of apoptosis in mouse B16/F10 cells assessed as increase in cleaved caspase 3 levels after 24 hrs by Western blotting method. It is filed as functional, cell-based. An outline of the steps:
(§1)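 Cells treated 24 h, harvested and lysed in Tris pH 7.5/NaCl/NP-40 buffer with phosphatase and protease inhibitors. Protein quantified by BCA. Separation by 10% SDS–PAGE, transfer to PVDF, blocking in 5% milk 2 h at RT. Probed overnight at 4 °C with anti-HER-2 or anti-cleaved caspase 3, then HRP secondary antibody.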

Experiment [4] has as its system MCF7. As to the kind of experiment: Induction of apoptosis in human MCF7 cells assessed as increase in cleaved caspase 3 levels after 24 hrs by Western blotting method. It counts as functional, cell-based. An outline of the steps: as §1
The target in experiment [5] is Receptor tyrosine-protein kinase erbB-2 (Mus musculus) (UniProt P70424). As to the kind of experiment: Inhibition of HER2 in mouse B16/F10 cells assessed as down regulation of HEr2 protein levels after 24 hrs by Western blotting method. It is filed as cell-based. An outline of the steps: as §1
Receptor tyrosine-protein kinase erbB-2 (Mus musculus), sequence (P70424 whole entry): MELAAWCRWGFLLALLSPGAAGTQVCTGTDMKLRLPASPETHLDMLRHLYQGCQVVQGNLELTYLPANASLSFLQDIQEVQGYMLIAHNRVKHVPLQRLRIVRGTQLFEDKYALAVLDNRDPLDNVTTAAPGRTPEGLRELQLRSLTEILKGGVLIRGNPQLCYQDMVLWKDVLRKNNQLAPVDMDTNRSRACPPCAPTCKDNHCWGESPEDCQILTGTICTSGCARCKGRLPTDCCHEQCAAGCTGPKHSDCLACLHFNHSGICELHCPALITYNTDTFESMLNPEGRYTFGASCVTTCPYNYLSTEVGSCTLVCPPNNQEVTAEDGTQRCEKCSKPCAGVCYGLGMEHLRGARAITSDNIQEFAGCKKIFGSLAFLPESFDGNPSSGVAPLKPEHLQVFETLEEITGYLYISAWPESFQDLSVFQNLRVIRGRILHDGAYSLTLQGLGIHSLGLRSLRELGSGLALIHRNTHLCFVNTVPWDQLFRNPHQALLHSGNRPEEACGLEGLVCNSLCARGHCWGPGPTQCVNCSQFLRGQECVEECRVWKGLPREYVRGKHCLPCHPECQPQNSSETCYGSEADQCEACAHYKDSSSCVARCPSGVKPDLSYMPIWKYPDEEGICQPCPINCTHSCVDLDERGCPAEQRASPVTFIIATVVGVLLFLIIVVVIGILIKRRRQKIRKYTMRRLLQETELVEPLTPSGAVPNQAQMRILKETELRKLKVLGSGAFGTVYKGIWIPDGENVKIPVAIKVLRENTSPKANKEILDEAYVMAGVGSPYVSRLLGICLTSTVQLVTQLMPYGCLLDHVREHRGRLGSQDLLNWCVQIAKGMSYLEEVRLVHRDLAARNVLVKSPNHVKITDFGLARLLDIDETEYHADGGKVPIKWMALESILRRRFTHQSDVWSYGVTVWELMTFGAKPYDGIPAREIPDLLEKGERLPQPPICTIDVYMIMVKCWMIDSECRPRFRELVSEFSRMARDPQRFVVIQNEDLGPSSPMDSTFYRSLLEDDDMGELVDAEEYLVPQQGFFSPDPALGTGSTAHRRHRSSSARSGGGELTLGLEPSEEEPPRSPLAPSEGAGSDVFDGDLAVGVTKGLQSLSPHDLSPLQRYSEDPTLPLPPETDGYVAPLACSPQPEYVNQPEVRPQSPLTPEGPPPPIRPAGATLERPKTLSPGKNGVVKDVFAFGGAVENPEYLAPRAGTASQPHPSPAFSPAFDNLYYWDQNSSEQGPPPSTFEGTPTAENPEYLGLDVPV
(Immunoblotting shows a protein as a band on a membrane.)

Receptor tyrosine-protein kinase erbB-2, sequence (P04626 whole entry, the tested form may be a part): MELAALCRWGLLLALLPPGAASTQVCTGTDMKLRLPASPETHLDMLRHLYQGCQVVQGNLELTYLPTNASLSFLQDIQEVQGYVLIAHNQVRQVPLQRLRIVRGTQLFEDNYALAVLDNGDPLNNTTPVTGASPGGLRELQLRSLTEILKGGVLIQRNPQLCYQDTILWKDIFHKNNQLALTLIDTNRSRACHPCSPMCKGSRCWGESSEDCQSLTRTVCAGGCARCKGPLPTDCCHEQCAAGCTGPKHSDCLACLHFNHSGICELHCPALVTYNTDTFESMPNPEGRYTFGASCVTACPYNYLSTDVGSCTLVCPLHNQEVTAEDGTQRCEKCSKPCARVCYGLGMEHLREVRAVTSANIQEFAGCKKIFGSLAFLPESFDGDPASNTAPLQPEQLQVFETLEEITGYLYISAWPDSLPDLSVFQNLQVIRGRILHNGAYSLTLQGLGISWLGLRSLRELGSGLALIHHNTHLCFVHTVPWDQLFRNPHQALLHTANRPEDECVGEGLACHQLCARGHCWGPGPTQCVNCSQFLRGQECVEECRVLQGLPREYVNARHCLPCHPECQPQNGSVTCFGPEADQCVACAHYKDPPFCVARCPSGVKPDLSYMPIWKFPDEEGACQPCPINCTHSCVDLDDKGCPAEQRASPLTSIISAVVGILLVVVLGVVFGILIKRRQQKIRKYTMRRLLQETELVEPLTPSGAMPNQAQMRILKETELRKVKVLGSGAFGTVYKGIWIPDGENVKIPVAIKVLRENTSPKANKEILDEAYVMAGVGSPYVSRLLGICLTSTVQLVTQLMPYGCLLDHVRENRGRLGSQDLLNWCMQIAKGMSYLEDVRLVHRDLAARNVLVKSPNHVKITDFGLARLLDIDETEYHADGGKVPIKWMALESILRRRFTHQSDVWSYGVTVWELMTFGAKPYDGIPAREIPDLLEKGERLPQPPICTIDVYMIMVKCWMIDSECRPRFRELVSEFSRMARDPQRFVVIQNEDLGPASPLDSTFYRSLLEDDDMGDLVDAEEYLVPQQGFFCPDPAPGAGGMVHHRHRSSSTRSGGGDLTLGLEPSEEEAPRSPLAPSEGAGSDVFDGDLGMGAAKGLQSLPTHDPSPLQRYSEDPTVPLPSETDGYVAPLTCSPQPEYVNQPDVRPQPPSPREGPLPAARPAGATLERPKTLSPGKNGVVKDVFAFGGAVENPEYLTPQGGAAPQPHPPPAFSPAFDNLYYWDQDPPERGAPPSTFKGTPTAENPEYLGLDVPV

Turning to `COc1ccc(-c2csc(N3N=C(c4ccc(Cl)cc4)CC3c3ccc4c(c3)OCCO4)n2)cc1` (stereo not given), the IC50 – broadly, the concentration that gives 50% inhibition – in experiment [1] is 3120 nM; in the experiment on MCF7 [2] it was 3030 nM.
As to `Clc1ccc(C2=NN(c3nc(-c4ccc(Br)cc4)cs3)C(c3ccc4c(c3)OCO4)C2)cc1` (stereo not given), the concentration for half-maximal inhibition (IC50) amounted to 2380 nM in experiment [3], 1510 nM in experiment [1] and 1720 nM in the experiment with MCF7 [2].
Consider `COc1ccc(-c2csc(N3N=C(c4ccc(F)cc4)CC3c3ccc4c(c3)OCO4)n2)cc1` (stereo not given), for which the IC50 in experiment [1] came to 3980 nM; in the experiment with MCF7 [2], 3650 nM.
The matching figures for `Fc1ccc(C2=NN(c3nc(-c4ccc(Br)cc4)cs3)C(c3ccc4c(c3)OCCO4)C2)cc1` (stereo not given): 4110 nM and 4200 nM.
For `COc1ccc(-c2csc(N3N=C(c4ccc(Br)cc4)CC3c3ccc4c(c3)OCO4)n2)cc1` (stereo not given), the IC50 in experiment [3] amounted to 850 nM; in experiment [1] it was 320 nM; with MCF7 [2], 270 nM.
As for `COc1ccc(-c2csc(N3N=C(c4ccc(C)cc4)CC3c3ccc4c(c3)OCO4)n2)cc1` (stereo not given), the IC50 in experiment [1] came out at 1520 nM; with MCF7 [2] it was 1430 nM.
The matching figures for `COc1ccc(-c2csc(N3N=C(c4ccc(Cl)cc4)CC3c3ccc4c(c3)OCO4)n2)cc1` (stereo not given): 2320 nM and 2410 nM.
Regarding `Fc1ccc(C2=NN(c3nc(-c4ccc(Br)cc4)cs3)C(c3ccc4c(c3)OCO4)C2)cc1` (stereo not given), the IC50 was 3810 nM in experiment [1] and 3430 nM in the experiment with MCF7 [2].
For the compound `C#Cc1cccc(Nc2ncnc3cc(OCCOC)c(OCCOC)cc23)c1` [ERLOTINIB], the IC50 in experiment [1] is 50 nM.
As to `COc1ccc(-c2csc(N3N=C(c4ccc(Br)cc4)CC3c3ccc4c(c3)OCCO4)n2)cc1` (stereo not given), the half-inhibitory concentration (IC50) stood at 1320 nM in experiment [3], 1120 nM in experiment [1] and 870 nM in the experiment with MCF7 [2].
Regarding `COc1ccc(C2=NN(c3nc(-c4ccc(OC)cc4)cs3)C(c3ccc4c(c3)OCO4)C2)cc1` (stereo not given), the concentration for half-maximal inhibition (IC50) was found to be 2670 nM in experiment [1] and 2730 nM in the experiment with MCF7 [2].
Regarding `COc1ccc(-c2csc(N3N=C(c4ccc(F)cc4)CC3c3ccc4c(c3)OCCO4)n2)cc1` (stereo not given), the 50% inhibitory concentration (IC50) was 4430 nM in experiment [1] and 4530 nM in the experiment on MCF7 [2].
In the case of `Cc1ccc(C2=NN(c3nc(-c4ccc(Br)cc4)cs3)C(c3ccc4c(c3)OCO4)C2)cc1` (stereo not given), the IC50 in experiment [3] was found to be 2230 nM; in experiment [1], 1390 nM; in the experiment with MCF7 [2], 1410 nM.
As for `COc1ccc(C2=NN(c3nc(-c4ccc(OC)cc4)cs3)C(c3ccc4c(c3)OCCO4)C2)cc1` (stereo not given), the 50% inhibitory concentration (IC50) worked out at 3010 nM in experiment [1] and 2730 nM in the experiment with MCF7 [2].
As to `Brc1ccc(C2=NN(c3nc(-c4ccc(Br)cc4)cs3)C(c3ccc4c(c3)OCCO4)C2)cc1` (stereo not given), the IC50 in experiment [3] was 460 nM; in experiment [1], 430 nM; with MCF7 [2] it was 320 nM.
In the case of `COc1ccc(-c2csc(N3N=C(c4ccc(C)cc4)CC3c3ccc4c(c3)OCCO4)n2)cc1` (stereo not given), the IC50 came out at 2870 nM in experiment [1] and 2680 nM in the experiment with MCF7 [2].
The matching figures for `Clc1ccc(C2=NN(c3nc(-c4ccc(Br)cc4)cs3)C(c3ccc4c(c3)OCCO4)C2)cc1` (stereo not given): 2150 nM and 2230 nM.
The matching figures for `COc1ccc(C2=NN(c3nc(-c4ccc(Br)cc4)cs3)C(c3ccc4c(c3)OCO4)C2)cc1` (stereo not given): 2540 nM and 2470 nM.
The matching figures for `COc1ccc(C2=NN(c3nc(-c4ccc(Br)cc4)cs3)C(c3ccc4c(c3)OCCO4)C2)cc1` (stereo not given): 2520 nM and 2540 nM.
In the case of `Brc1ccc(C2=NN(c3nc(-c4ccc(Br)cc4)cs3)C(c3ccc4c(c3)OCO4)C2)cc1` (stereo not given), the Activity entry in the experiment on B16-F10 and in the experiment with MCF7 [4] was “Dose-dependent effect” throughout. For the same compound, in experiment [5], the inhibition entry is “Dose-dependent effect”. Further, the IC50 is 180 nM in experiment [3], 120 nM in experiment [1] and 90 nM in the experiment with MCF7 [2].
Take `Cc1ccc(C2=NN(c3nc(-c4ccc(Br)cc4)cs3)C(c3ccc4c(c3)OCCO4)C2)cc1` (stereo not given): the values for the IC50 (in experiment [1]; in the experiment on MCF7 [2]) were 1680 nM and 1590 nM, respectively.
